Consider 11 molecules from ChEMBL document CHEMBL3045311, “Naturally occurring antifungal agents against Zygosaccharomyces bailii and their synergism” (2005).

Assay [1] concerns Saccharomyces cerevisiae. The assay can be described thus: Antifungal activity against Saccharomyces cerevisiae ATCC 7754 assessed as reduction in plasma membrane fluidity at 100 ug/mL.
Assay [2] deals with Zygosaccharomyces bailii. The assay can be described thus: Inhibition of cell growth in Zygosaccharomyces bailii at 50 ug/mL. The assay is classed as functional, organism-based. The procedure, abridged:
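Exponentially growing Z. bailii ATCC 60483 in YPD broth at 30 °C with drug at 0, 50 or 100 µg/mL. Viable counts taken over time by serial dilution in sterile saline and plating on YPD agar, 48 h at 30 °C, then CFU counted.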

Assay [3] relates to Zygosaccharomyces bailii. The assay can be described thus: Antifungal activity against Zygosaccharomyces bailii assessed as growth inhibition measured after 48 hr by macrodilution assay. The assay is classed as functional.
The subject of assay [4] is Zygosaccharomyces bailii. The assay can be described thus: Antifungal activity against Zygosaccharomyces bailii assessed as growth inhibition measured at pH 9 after 48 hr by macrodilution assay. The assay is classed as functional. The procedure, abridged:
(§1)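 Broth macrodilution in YPD adjusted to the stated pH, Z. bailii ATCC 60483. Serial 2-fold dilutions in DMF (1% final) added to broth; inoculum 10^5 CFU/mL from a 5 h 30 °C preculture. Static incubation, 30 °C, 48 h. MIC is the lowest concentration with no visible growth; MFC is the lowest with no regrowth after 48 h subculture in drug-free YPD.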

For assay [5], the system named is Zygosaccharomyces bailii. The assay can be described thus: Antifungal activity against Zygosaccharomyces bailii assessed as growth inhibition measured at pH 7 after 48 hr by macrodilution assay. The assay is classed as functional. The procedure, abridged:
as §1

The subject of assay [6] is Zygosaccharomyces bailii. The assay can be described thus: Antifungal activity against Zygosaccharomyces bailii assessed as growth inhibition measured at pH 5 after 48 hr by macrodilution assay. The assay is classed as functional. The procedure, abridged: as §1
Assay [7] deals with Zygosaccharomyces bailii. In words: Antifungal activity against Zygosaccharomyces bailii assessed as growth inhibition measured at pH 3 after 48 hr by macrodilution assay. The assay is classed as functional. The procedure, abridged: as §1
Assay [8] concerns Zygosaccharomyces bailii. In words: Antifungal activity against Zygosaccharomyces bailii assessed as growth inhibition at MFC measured after 24 hr by macrodilution assay in presence of cycloheximide protein synthesis inhibitor. The assay is classed as functional, organism-based. The procedure, abridged:
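Z. bailii ATCC 60483 exponential cells grown in YPD broth at 30 °C with 50 µg/mL cycloheximide. After 24 h, agent added at its MFC. Viable counts by serial dilution in sterile saline, plating on YPD agar, 48 h at 30 °C, then colony counting.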

Assay [9] concerns Saccharomyces cerevisiae. The assay can be described thus: Antifungal activity against Saccharomyces cerevisiae ATCC 7754 assessed as reduction in plasma membrane fluidity at 25 ug/mL.
Assay [10] relates to Zygosaccharomyces bailii. The assay can be described thus: Antifungal activity against Zygosaccharomyces bailii assessed as reduction in cell viability at 100 ug/mL treated at 24, 48 and 72 hr measured after 1 hr of each addition.

In brackets after ≈: the same amount, converted by molar mass. Activity calls are given as the source filed them. The calls are words filed in the database; no cut-off is given here.

Consider `CCCCCCCCO`, for which the result in the assay on Saccharomyces cerevisiae [1] was inactive.
On the same count and under the same terms, to `CCCCCCCCOC(=O)c1cc(O)c(O)c(O)c1` belongs “Active”.
As to `C[C@@H]1C[C@@H]([C@H](O)CC2CC(=O)NC(=O)C2)C(=O)[C@@H](C)C1`, in the assay with Zygosaccharomyces bailii [2], the inhibition result was “Active”.
Turning to `CCC/C=C/C(=O)O` [(2E)-HEXENOIC ACID], the MFC was determined as 1600 µg/mL (≈ 14 mM) in the assay on Zygosaccharomyces bailii [3] and 800 µg/mL (≈ 7.01 mM) in the assay on Zygosaccharomyces bailii [3] (read-out: MFC).
On the same counts, the results for `CCC/C=C\C(=O)O` [(2Z)-HEXENOIC ACID] are 1600 µg/mL (≈ 14 mM) and 800 µg/mL (≈ 7.01 mM).
In the case of `C/C=C/c1ccc(OC)cc1` [ANETHOLE], the minimal fungicidal concentration (MFC) came out at 1600 µg/mL (≈ 10.8 mM) in the assay on Zygosaccharomyces bailii [4]; 1600 µg/mL (≈ 10.8 mM) in the assay on Zygosaccharomyces bailii [5]; 1600 µg/mL (≈ 10.8 mM) with Zygosaccharomyces bailii [6]; 1600 µg/mL (≈ 10.8 mM) in the assay on Zygosaccharomyces bailii [7]; 400 µg/mL (≈ 2.7 mM) with Zygosaccharomyces bailii [3]; 200 µg/mL (≈ 1.35 mM) in the assay with Zygosaccharomyces bailii [3] (read-out: MFC). Besides, the MIC in the assay with Zygosaccharomyces bailii [4] amounted to 1600 µg/mL (≈ 10.8 mM); in the assay with Zygosaccharomyces bailii [5], 800 µg/mL (≈ 5.4 mM); with Zygosaccharomyces bailii [6], 400 µg/mL (≈ 2.7 mM); with Zygosaccharomyces bailii [7], 100 µg/mL (≈ 0.675 mM).
As to `CCCCCC(=O)O` [HEXANOATE], the minimal fungicidal concentration (MFC) with Zygosaccharomyces bailii [3] was 3200 µg/mL (≈ 27.5 mM); in the assay with Zygosaccharomyces bailii [3] (read-out: MFC), 800 µg/mL (≈ 6.89 mM).
For `C/C=C/C=C/C(=O)OC` [METHYL SORBATE] the same measures were greater than 3200 µg/mL and greater than 3200 µg/mL.
On the same counts, the results for `Clc1ccc(COC(Cn2ccnc2)c2ccc(Cl)cc2Cl)c(Cl)c1` (stereo not given) [MICONAZOLE] are 12.5 µg/mL (≈ 0.03 mM) and 12.5 µg/mL (≈ 0.03 mM).
`CC1(C)CCC[C@]2(C)[C@@H](C=O)C(C=O)=CC[C@@H]12` [POLYGODIAL]: the “growth inhibition (GI)” value in the assay with Zygosaccharomyces bailii [8] was “Active”. Moreover, the MFC in the assay with Zygosaccharomyces bailii [3] and in the assay on Zygosaccharomyces bailii [3] (read-out: MFC) was 50 µg/mL (≈ 0.213 mM) each time. Further, the result in the assay on Saccharomyces cerevisiae [9] was Active. Further, the inhibition entry with Zygosaccharomyces bailii [10] is “Active”.
In the case of `C/C=C/C=C/C(=O)O` [SORBIC ACID], the MFC in the assay on Zygosaccharomyces bailii [3] was determined as 1600 µg/mL (≈ 14.3 mM); with Zygosaccharomyces bailii [3] (read-out: MFC), 800 µg/mL (≈ 7.13 mM).
